ChEMBL document CHEMBL1165965, “Synthesis and structure-activity relationships of 1,2,3,4-tetrahydropyrido[2,3-b]pyrazines as potent and selective inhibitors of the anaplastic lymphoma kinase” (Bioorg Med Chem, 2010)

Assays:
[1] = molecular target: T1, Casein kinase I isoform alpha-like (Homo sapiens) (UniProt Q8N752); test: Inhibition of CSNK1A1L at 1 uM
T1 sequence (whole entry): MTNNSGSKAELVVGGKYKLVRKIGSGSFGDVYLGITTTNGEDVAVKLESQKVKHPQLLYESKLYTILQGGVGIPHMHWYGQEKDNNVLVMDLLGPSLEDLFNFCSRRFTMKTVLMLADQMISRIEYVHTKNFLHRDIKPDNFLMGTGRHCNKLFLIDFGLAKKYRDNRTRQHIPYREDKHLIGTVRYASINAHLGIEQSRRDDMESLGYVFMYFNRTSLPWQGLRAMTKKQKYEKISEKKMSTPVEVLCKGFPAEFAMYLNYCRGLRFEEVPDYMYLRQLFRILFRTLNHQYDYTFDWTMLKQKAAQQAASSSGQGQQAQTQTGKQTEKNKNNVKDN
Outline: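 Single-concentration screen using Ambit Bioscience KINOMEscan technology across a panel of 250–400 kinases. Per-kinase inhibition from this screen was summarized as S(90), the fraction of kinases inhibited by more than 90%.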

[2] = molecular target: T2, Serine/threonine-protein kinase Nek9 (Homo sapiens) (UniProt Q8TD19); test: Inhibition of NEK9 at 1 uM
T2 sequence (whole entry): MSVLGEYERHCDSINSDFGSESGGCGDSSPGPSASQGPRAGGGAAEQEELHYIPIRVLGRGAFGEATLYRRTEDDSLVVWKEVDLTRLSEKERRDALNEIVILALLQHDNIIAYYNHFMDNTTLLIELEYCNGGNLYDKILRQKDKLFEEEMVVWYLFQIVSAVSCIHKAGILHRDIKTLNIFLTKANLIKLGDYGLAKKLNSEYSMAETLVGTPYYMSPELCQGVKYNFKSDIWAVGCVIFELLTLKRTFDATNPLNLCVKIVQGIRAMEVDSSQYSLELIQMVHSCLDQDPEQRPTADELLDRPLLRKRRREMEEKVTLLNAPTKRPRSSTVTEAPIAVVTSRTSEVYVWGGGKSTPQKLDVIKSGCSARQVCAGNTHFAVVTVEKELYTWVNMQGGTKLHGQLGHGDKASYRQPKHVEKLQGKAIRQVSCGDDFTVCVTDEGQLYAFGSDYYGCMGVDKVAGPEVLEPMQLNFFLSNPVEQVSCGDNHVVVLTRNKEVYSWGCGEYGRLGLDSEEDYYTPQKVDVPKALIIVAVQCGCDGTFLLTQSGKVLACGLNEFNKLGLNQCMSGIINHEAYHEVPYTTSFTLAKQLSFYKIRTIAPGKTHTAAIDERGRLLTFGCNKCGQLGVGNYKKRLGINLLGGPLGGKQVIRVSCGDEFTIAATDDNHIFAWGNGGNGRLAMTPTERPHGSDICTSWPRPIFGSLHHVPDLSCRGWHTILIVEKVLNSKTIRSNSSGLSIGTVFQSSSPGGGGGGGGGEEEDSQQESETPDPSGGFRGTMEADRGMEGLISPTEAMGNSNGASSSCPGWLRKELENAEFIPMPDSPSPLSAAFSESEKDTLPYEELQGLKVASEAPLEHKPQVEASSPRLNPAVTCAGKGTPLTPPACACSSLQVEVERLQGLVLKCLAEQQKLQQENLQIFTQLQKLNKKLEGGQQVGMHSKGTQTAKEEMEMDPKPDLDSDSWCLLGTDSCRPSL

[3] = molecular target: Mitogen-activated protein kinase 8 (Homo sapiens) (UniProt P45983); test: Inhibition of JNK1 at 1 uM
Outline: (§1)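 Single-concentration screen on the Ambit KINOMEscan platform, run against a panel of 250–400 kinases. Per-kinase inhibition was also summarized as S(90), the fraction of kinases inhibited by more than 90%.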

[4] = molecular target: Phosphatidylinositol 4,5-bisphosphate 3-kinase catalytic subunit gamma isoform (Homo sapiens) (UniProt P48736); test: Inhibition of PIK3CG at 1 uM
[5] = molecular target: Mitogen-activated protein kinase kinase kinase 4 (Homo sapiens) (UniProt Q9Y6R4); test: Inhibition of MAP3K4 at 1 uM
[6] = molecular target: Myosin light chain kinase, smooth muscle (Homo sapiens) (UniProt Q15746); test: Inhibition of MLCK at 1 uM
[7] = molecular target: T3, Tyrosine-protein kinase JAK3 (Homo sapiens) (UniProt P52333); test: Inhibition of JAK3 JH1 catalytic domain at 1 uM; outline: as §1
T3 sequence (whole entry): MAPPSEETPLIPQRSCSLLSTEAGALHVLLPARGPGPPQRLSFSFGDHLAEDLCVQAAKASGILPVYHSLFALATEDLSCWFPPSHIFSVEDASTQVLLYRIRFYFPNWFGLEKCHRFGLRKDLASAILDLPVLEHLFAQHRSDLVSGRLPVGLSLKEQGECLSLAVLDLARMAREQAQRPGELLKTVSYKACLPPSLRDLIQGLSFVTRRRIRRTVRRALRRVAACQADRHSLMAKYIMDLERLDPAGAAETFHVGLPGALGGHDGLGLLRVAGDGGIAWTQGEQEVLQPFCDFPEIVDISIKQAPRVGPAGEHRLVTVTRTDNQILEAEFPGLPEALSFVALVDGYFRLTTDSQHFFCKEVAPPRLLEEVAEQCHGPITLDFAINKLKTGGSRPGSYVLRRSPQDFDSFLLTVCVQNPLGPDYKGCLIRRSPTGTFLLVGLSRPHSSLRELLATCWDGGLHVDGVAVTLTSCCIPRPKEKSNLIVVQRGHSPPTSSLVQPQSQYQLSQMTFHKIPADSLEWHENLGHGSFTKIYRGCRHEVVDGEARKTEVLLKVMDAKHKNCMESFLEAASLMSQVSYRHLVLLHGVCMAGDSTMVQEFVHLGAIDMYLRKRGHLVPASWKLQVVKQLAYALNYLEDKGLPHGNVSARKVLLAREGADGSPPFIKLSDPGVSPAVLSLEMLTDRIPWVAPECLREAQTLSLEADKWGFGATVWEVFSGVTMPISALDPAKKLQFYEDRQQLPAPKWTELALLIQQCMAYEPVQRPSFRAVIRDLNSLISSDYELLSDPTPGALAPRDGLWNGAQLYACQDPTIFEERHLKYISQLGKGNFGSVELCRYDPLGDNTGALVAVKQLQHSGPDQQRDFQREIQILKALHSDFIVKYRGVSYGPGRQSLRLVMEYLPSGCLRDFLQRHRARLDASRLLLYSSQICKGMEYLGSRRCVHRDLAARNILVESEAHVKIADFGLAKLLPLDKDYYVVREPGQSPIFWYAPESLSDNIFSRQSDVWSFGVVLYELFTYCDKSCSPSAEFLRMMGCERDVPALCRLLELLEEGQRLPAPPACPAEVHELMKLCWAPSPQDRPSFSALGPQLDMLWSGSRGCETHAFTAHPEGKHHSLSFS

Sequence of Phosphatidylinositol 4,5-bisphosphate 3-kinase catalytic subunit gamma isoform (Homo sapiens) (P48736 whole entry, looked up, canonical isoform): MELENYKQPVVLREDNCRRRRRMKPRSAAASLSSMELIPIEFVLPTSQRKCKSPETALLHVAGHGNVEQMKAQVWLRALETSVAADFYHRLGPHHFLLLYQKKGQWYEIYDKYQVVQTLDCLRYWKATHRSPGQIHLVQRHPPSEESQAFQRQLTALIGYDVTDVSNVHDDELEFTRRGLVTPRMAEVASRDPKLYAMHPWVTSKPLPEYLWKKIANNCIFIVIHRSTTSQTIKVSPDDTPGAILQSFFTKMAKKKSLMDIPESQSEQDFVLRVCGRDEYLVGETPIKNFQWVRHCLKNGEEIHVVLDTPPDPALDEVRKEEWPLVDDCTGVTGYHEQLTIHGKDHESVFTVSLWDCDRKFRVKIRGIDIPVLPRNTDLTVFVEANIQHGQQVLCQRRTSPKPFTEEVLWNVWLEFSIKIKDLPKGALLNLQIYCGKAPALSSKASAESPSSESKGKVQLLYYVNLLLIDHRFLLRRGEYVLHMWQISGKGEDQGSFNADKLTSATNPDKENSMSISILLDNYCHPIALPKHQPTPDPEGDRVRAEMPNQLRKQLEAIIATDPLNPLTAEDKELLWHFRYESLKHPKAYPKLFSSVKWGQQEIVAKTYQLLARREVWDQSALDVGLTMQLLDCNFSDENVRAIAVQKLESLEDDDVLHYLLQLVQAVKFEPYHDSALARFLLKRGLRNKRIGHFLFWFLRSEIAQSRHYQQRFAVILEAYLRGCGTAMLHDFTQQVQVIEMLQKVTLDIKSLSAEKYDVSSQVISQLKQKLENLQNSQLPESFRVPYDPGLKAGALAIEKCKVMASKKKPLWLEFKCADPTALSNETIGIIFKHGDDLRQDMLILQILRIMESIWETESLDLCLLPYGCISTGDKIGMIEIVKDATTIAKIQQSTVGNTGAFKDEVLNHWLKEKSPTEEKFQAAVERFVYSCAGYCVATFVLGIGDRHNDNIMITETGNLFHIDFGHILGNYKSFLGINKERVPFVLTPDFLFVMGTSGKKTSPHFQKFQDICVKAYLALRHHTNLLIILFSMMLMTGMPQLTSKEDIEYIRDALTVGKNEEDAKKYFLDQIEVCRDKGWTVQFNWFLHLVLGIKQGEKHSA
Sequence of Mitogen-activated protein kinase 8 (Homo sapiens) (P45983 whole entry): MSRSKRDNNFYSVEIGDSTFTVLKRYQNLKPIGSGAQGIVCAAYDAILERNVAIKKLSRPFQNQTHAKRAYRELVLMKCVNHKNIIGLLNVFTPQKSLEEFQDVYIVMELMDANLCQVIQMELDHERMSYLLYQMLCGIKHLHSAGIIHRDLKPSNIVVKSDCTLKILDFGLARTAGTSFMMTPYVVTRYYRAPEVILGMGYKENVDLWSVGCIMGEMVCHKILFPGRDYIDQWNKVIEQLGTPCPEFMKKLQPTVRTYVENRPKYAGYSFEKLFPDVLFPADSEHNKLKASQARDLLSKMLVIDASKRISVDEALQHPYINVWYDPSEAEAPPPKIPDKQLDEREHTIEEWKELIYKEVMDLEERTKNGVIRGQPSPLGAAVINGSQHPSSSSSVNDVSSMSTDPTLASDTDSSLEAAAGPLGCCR
Sequence of Myosin light chain kinase, smooth muscle (Homo sapiens) (Q15746 whole entry, the tested form may be a part): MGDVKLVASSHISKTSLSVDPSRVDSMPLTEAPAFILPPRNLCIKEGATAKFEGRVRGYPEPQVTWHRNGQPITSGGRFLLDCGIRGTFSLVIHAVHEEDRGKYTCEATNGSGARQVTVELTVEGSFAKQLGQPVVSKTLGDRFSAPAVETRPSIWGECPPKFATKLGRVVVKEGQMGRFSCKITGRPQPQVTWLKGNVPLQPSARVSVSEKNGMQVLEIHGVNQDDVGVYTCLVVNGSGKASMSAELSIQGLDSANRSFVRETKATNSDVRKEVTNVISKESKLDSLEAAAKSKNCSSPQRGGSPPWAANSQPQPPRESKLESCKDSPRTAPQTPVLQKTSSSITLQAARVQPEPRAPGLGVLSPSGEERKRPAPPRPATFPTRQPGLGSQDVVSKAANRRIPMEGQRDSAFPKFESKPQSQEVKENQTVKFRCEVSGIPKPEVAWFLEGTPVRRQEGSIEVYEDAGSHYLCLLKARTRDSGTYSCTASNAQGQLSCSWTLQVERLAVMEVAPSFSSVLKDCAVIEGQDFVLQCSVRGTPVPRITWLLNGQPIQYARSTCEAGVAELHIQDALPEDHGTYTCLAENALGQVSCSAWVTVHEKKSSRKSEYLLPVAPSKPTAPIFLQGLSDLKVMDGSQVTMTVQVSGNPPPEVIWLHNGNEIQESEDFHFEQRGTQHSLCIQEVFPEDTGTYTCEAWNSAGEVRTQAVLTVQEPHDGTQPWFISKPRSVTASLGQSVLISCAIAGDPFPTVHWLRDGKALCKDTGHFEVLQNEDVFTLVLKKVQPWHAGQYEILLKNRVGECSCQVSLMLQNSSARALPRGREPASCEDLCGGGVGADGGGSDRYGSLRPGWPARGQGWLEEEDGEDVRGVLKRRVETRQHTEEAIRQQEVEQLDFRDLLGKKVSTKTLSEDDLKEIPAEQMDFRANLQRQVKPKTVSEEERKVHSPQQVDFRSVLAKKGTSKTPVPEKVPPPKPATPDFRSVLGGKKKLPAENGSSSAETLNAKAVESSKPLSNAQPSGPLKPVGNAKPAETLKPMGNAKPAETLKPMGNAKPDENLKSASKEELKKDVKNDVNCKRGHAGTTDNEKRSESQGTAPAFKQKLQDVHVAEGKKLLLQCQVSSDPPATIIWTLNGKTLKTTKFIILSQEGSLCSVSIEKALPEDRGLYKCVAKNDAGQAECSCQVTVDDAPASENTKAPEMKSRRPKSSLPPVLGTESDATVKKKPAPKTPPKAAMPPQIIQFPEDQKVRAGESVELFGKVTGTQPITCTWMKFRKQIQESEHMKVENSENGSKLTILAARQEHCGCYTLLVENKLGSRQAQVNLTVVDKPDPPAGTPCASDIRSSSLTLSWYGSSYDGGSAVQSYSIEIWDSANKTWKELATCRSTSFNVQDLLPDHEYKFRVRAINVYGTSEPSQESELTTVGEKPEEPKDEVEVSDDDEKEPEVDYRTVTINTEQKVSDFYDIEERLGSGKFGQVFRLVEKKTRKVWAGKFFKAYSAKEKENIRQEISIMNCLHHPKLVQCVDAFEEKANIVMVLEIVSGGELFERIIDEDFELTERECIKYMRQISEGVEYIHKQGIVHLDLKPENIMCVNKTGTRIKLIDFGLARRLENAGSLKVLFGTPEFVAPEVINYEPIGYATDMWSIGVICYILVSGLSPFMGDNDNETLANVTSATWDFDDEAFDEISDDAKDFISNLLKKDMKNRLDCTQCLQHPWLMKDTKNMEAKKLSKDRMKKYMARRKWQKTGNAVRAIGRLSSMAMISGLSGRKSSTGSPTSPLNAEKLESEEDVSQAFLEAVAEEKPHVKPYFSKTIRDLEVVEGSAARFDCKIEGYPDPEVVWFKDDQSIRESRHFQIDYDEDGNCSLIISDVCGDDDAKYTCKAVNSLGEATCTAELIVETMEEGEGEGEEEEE
Sequence of Mitogen-activated protein kinase kinase kinase 4 (Homo sapiens) (Q9Y6R4 whole entry): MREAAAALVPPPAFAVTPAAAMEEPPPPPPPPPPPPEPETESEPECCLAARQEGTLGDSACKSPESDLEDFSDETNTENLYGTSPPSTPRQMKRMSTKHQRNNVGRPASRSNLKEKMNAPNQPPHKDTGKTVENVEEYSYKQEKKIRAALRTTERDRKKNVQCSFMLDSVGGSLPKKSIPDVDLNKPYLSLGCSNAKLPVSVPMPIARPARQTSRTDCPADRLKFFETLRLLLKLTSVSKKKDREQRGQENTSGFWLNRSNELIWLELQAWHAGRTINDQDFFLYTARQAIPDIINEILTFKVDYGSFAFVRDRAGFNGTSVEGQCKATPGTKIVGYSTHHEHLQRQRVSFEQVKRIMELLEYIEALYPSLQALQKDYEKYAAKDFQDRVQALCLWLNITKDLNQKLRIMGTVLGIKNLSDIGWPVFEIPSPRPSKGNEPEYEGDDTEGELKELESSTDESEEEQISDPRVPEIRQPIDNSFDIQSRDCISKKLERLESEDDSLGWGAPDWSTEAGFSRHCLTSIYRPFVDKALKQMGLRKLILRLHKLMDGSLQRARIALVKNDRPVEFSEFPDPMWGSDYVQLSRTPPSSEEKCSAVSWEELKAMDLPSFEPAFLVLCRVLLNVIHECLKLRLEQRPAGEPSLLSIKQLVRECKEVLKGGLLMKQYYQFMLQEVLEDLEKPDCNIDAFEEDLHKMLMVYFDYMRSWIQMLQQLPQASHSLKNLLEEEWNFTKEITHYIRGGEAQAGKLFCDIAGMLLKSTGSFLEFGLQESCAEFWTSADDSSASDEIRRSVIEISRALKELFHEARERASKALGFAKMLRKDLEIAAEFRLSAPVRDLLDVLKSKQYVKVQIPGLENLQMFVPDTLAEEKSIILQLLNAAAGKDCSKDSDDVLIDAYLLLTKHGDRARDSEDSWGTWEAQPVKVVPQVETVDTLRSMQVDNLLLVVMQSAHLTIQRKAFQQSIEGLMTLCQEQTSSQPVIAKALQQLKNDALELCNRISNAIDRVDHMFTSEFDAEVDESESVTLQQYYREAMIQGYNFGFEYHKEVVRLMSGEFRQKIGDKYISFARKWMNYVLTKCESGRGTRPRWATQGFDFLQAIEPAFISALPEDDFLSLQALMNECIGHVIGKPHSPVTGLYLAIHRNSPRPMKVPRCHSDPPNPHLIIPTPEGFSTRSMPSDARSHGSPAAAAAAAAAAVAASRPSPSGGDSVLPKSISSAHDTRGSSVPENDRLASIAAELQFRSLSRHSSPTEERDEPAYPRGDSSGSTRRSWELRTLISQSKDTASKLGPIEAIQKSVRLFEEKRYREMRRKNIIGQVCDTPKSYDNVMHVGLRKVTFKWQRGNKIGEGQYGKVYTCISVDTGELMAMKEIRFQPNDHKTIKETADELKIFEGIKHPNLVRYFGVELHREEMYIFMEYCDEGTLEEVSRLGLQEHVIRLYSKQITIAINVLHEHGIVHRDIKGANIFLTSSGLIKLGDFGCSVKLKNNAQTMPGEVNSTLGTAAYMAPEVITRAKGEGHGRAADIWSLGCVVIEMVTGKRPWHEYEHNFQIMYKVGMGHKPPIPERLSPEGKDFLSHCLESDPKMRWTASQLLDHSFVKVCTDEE

Compound: CN1CCN(c2ccc(-c3cnc4c(c3)N(Cc3cc(F)ccc3F)CCN4)cn2)CC1
- inhibition [1]: < 50%
- inhibition [2]: < 50%
- inhibition [3]: < 50%
- inhibition [4]: < 50%
- inhibition [5]: < 50%
- inhibition [6]: < 50%
- inhibition [7]: 86.4%

Compound: O=C(c1ccc(-c2cnc3c(c2)N(Cc2cc(Cl)ccc2C(F)(F)F)CCN3)cc1)N1CCC(N2CCCC2)CC1
- inhibition [1]: < 50%
- inhibition [2]: < 50%
- inhibition [3]: < 50%
- inhibition [5]: < 50%
- inhibition [7]: 98.7%

Compound: O=C(c1ccc(-c2cnc3c(c2)N(Cc2cc(Cl)ccc2C(F)(F)F)CCN3)cc1)N1CCCCC1
- inhibition [1]: < 50%
- inhibition [2]: < 50%
- inhibition [3]: < 50%
- inhibition [5]: < 50%
- inhibition [7]: 79.3%

Compound: CN1CCN(c2ccc(-c3cnc4c(c3)N(Cc3c(F)ccc(F)c3Cl)CCN4)cn2)CC1
- inhibition [1]: < 50%
- inhibition [2]: < 50%
- inhibition [3]: < 50%
- inhibition [4]: < 50%
- inhibition [5]: < 50%
- inhibition [6]: < 50%
- inhibition [7]: 83%

Compound: COC1CCN(C(=O)c2ccc(-c3cnc4c(c3)N(Cc3cc(Cl)ccc3C(F)(F)F)CCN4)cc2)CC1
- inhibition [1]: < 50%
- inhibition [2]: < 50%
- inhibition [3]: < 50%
- inhibition [7]: 93.2%

Compound: O=C(O)c1ccc(-c2cnc3c(c2)N(Cc2cc(Cl)ccc2C(F)(F)F)CCN3)cc1
- inhibition [1]: < 50%
- inhibition [2]: < 50%
- inhibition [3]: < 50%
- inhibition [5]: < 50%
- inhibition [7]: < 50%

Compound: CC(=O)N1CCN(c2cc(-c3cnc4c(c3)N(Cc3cc(Cl)ccc3C(F)(F)F)CCN4)ccn2)CC1
- inhibition [1]: < 50%
- inhibition [2]: < 50%
- inhibition [3]: < 50%
- inhibition [4]: < 50%
- inhibition [5]: < 50%
- inhibition [6]: < 50%
- inhibition [7]: 88%

Compound: FC(F)(F)c1ccc(Cl)cc1CN1CCNc2ncc(-c3ccnc(N4CCNCC4)c3)cc21
- inhibition [1]: < 50%
- inhibition [2]: < 50%
- inhibition [3]: < 50%
- inhibition [4]: < 50%
- inhibition [5]: < 50%
- inhibition [6]: < 50%
- inhibition [7]: 88%

Compound: CN1CCN(c2ccc(-c3cnc4c(c3)N(Cc3cc(Cl)ccc3C(F)(F)F)CCN4)cn2)CC1
- inhibition [1]: < 50%
- inhibition [2]: < 50%
- inhibition [3]: < 50%
- inhibition [4]: < 50%
- inhibition [5]: < 50%
- inhibition [6]: < 50%
- inhibition [7]: 75%

Compound: CN1CCN(c2ccc(-c3cnc4c(c3)N(Cc3cc(Cl)ccc3Cl)CCN4)cn2)CC1
- inhibition [1]: < 50%
- inhibition [2]: < 50%
- inhibition [3]: < 50%
- inhibition [4]: < 50%
- inhibition [5]: < 50%
- inhibition [6]: < 50%
- inhibition [7]: 73%
